# proKLK7 act = activators of human kallikrein-7 zymogen | AID 652039 | purified proKLK7, EDANS-DABCYL substrate fluorescence; 100% is mature enzyme control, 0% vehicle | activation, % at 7 µM | 370,000 compounds, 0.9% hits | P49862;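 active = activation above the mean of all tested compounds plus 3 SD, computed per campaign excluding outliers beyond control limits, cut at about 13% in these data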
# Runt-CBFb FRET = inhibitors of human RUNX1 Runt domain binding to CBFb | Q01196+Q13951 | Cerulean-Runt/Venus-CBFb FRET ratio 530/480, 1 h | inhibition, % at 20 µM | 220,000 compounds, 0.46% hits | AID 1496;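 active = inhibition over about 50% at 20 µM in the single-dose screen, limit read from the data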;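 also: 0% = DMSO wells and 100% = excess unlabeled CBFb competitor control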
# Target sequence (Q01196 whole entry, looked up, the tested form may be a part): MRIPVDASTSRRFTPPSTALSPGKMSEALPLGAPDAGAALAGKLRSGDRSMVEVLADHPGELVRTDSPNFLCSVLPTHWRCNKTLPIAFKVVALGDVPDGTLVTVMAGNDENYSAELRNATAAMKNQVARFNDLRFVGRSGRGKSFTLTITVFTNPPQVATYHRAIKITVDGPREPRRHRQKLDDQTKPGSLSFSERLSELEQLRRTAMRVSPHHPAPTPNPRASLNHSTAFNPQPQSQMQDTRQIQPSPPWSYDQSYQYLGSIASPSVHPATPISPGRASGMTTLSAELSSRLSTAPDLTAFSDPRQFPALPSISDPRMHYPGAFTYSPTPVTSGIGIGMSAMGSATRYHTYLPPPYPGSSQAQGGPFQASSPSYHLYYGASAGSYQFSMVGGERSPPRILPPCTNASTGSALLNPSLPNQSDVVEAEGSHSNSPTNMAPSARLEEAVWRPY
# Target sequence (Q13951 whole entry, looked up, the tested form may be a part): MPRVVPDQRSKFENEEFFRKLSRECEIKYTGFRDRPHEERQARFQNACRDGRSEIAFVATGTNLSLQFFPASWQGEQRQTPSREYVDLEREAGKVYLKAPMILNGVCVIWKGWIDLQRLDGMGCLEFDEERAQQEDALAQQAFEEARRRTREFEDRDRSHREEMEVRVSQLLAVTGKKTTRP
#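 Schedule: protein complex preformed 1 h, compound exposure 1 h, room temperature, dark; test system: Cerulean-labeled Runt domain protein; amount: 100 nM per protein; buffer or medium: Tris 50 mM pH 7.5, KCl, K2SO4, 0.01% BSA; read-out: loss of energy transfer signal; detection: FRET fluorescence; controls: 5 µM unlabeled CBFb as full-inhibition high control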
# Runt-SMMHC FRET = Runt domain-CBFb-SMMHC interaction inhibition. Cerulean-Runt/Venus-CBFb-SMMHC FRET ratio 530/480, 1 h. 220,000 compounds, 0.74% hits. inhibition, % at 20 µM. AID 1434;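 active = mean inhibition across duplicate retests at 20 µM reaching about 50%, limit read from the data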;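 also: 0% = DMSO wells and 100% = wells with excess untagged CBFb-SMMHC; inhibitors lower the FRET ratio by blocking Runt binding to CBFb-SMMHC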
# AI-2 QS modul = modulates the Vibrio harveyi AI-2 quorum sensing system | activity change, % at 7.5 µM | AID 2094 | Vibrio harveyi JMH597 AI-2 luminescence/OD600 ratio, 9 h; hits give low values; strain lacks LuxN and CqsS sensors; 0 = neutral-control median | 300,000 compounds, 0.4% hits; in the data active = activity change below about -75%, passing the limit was not always enough;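 also: luminescence divided by OD600 gain over 9 h not by final OD600 alone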
# Wee1 degr inh = inhibitors of human Wee1 degradation; P30291; HeLa Luc-Wee1K328M stability, luciferase luminescence; 100% = proteasome inhibitor MG132 effect; reporter increase, % at 5 µM; 220,000 compounds, 1.2% hits; AID 1321;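 active = activation above the mean of all tested compounds plus 3 SD, set per screening run, cut at about 8.8% in these data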;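 also: cells exposed to compound for 20 h before luminescence read; 0% = DMSO alone and 100% = MG132 at 30 µM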
# RanGTP-Imp inh = disruptors of Ran-importin-beta complex formation – biochemical, FRET, CFP-Ran, YFP-importin-beta, homogeneous, primary screen | AID 2216 | 300,000 compounds, 1.1% hits | cell-free CFP-Ran/YFP-importin-beta FRET ratio | inhibition, % (concentration not given with the values);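 active = more than half of the replicate wells show a fall in the fluorescence ratio signal beyond about 16%, limit read from the data, passing the limit was not always enough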;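 also: 0% = DMSO wells and 100% = Ran loaded with GDP instead of GTP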
# The depositor's hits bear a star; ? = inconclusive; . = not tested or not shown. The list is not random: actives were taken first. Their share in the collection is about 2.9%.
SMILES,proKLK7 act,Runt-CBFb FRET,Runt-SMMHC FRET,AI-2 QS modul,Wee1 degr inh,RanGTP-Imp inh
COc1ccc(-n2cc(-c3ccccc3)c3c(NCCCN4CCOCC4)ncnc32)cc1,0.1,-3.4,-4.0,-6.5,8.9*,4.8
N#C/C(=C\c1c(Oc2ccccc2Cl)nc2ccccn2c1=O)C(=O)NC1CCS(=O)(=O)C1 (configuration not stated),1.5,.,.,-4.0,.,91.2*
O=C1CCCc2oc3c(cc(NS(=O)(=O)c4ccc5c6c(cccc46)C(=O)N5)c4ccccc43)c21,26.3*,-0.7,-3.3,37.4,-1.2,6.7
O=C(NCCC(=O)N1CCC2(CC1)NCCc1[nH]cnc12)c1ccc(F)c(F)c1,-0.2,.,.,13.3,.,-1.1
CCN1CCN(C2=CC3=CC(=C(C#N)C#N)CCC3CC2)CC1 (configuration not stated),.,-114.7,86.2*,.,-0.7,.
CCN1CCN(C(c2cccs2)C(C)NS(=O)(=O)c2ccccc2)CC1 (configuration not stated),-0.5,3.6,0.4,22.6,11.2*,1.8
COc1cc(/C=C/C(=O)NC(C)CCc2ccccc2)cc(OC)c1OC (configuration not stated),0.1,-6.0,-4.9,24.5,10.6*,-1.7
CCc1ccc(C(=O)COC(=O)[C@@H](NC(N)=O)[C@@H](C)CC)cc1,0.4,-0.8,-2.3,15.5,-2.4,1.4
COc1ccc(NS(=O)(=O)c2ccc3c(c2)NC(=O)CO3)cc1,-0.3,-1.6,0.9,-80.6*,-3.5,3.4
COc1cc(-c2nnc(COC(=O)c3ccc(C)o3)o2)cc(OC)c1OC,-0.4,.,.,.,.,.
N#CC1=C(N)OC2=C(CN(Cc3ccccc3)C/C2=C\c2cccnc2)C1c1cccnc1 (configuration not stated),0.8,6.2,13.2,3.3,-1.4,1.6
Cc1ccc(-n2c(N)c(C(=O)NCc3cccnc3)sc2=S)cc1,-0.5,.,21.9,19.3,1.8,0.2
COc1cc(N)c2ncsc2c1,0.1,.,.,.,.,.
COc1ccc(OC)c(S(=O)(=O)N2CCCC(C(=O)N3CCCCCC3)C2)c1 (configuration not stated),0.9,.,.,15.3,.,-0.3
CCOC(=O)C1=CCC(c2ccccc2)N(S(C)(=O)=O)C1 (configuration not stated),0.3,.,.,.,.,.
Cc1cc2ncn(C3CC(=O)N(Cc4ccc(N5CCCC5=O)cc4)C3=O)c2cc1C (configuration not stated),0.9,-0.3,-0.7,0.7,5.6,?
Cc1[nH]nc2c1C(c1ccc3c(c1)OCO3)N(Cc1ccccc1)C2=O (configuration not stated),0.3,.,.,.,.,.
NC1CCN(c2c(F)cc3c(=O)c(C(=O)O)cn(C4CC4)c3c2Cl)C1 (configuration not stated),0.0,0.7,1.7,-88.1*,4.6,0.2
COc1cccc(N(C)C(=O)[C@@H](C2CC2)[C@@H](O)c2ccc(Cl)cc2)c1,0.5,.,.,.,.,.
S=C(NC1CCCCC1)NC1CC2C=CC1C2 (configuration not stated),0.6,-0.1,-1.6,19.5,9.2*,?
Cc1ccc2c3c(cccc13)-c1ccccc1C2=O,-35.0,19.2,63.2*,-1.9,0.6,63.7*
CCN(CC)c1ccc2c(C)c(CN3CCOCC3)c(=O)oc2c1,.,11.2,41.4,17.6,1.8,1.2
O=C(Nc1ccc([N+](=O)[O-])cc1)Nc1nc(-c2ccc(Cl)s2)cs1,0.3,3.2,-1.8,-85.5*,0.2,-4.5
O=[N+]([O-])c1c(Nc2cccc(O)c2)cc(Cl)c2nonc12,0.0,.,.,-219.3*,.,-6.3
COc1ccc(/C=C/C(=O)O)cc1Cl,0.7,-1.9,-0.7,27.0,-2.0,0.8
COCCNC(=O)Cn1cc(C(=S)N2CCOCC2)c2ccccc21,0.2,12.7,-1.3,10.5,9.8*,1.0
COc1cc(/C=N/NC(=O)c2ccccc2O)ccc1OCC(=O)Nc1ccccc1,-0.1,.,.,16.1,.,-3.1
Cc1ccc(C(=O)NNC(=S)NC(=O)c2ccc(Cl)cc2)cc1,-0.2,6.3,8.6,-127.1*,3.7,-0.9
COc1cccc(/C=N/Nc2ncnc(Cl)c2N)c1O,-0.7,-0.2,1.2,-81.8*,1.1,-3.1

# Screening results as filed in PubChem BioAssay.
